ABHD4 inh – ABHD4 inhibitors, primary screen, biochemical, fluorescence polarization, mouse | hit rate 0.54% among 370,000 | (Lyso)-N-acylphosphatidylethanolamine lipase (Mus musculus), Q8VD66 | inhibition, % at 8.92 µM | purified mABHD4, FP-Rh probe fluorescence polarization | AID 720543, 2013;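 active = inhibition exceeding the mean over every tested compound plus 3 SD, cut at about 30% in these data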
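Assay system: Wild-type mouse ABHD4 protein | Medium: HEPES pH 7.0 buffer, 150 mM NaCl, 0.01% Pluronic F-127 | Incubation: Enzyme–compound pre-incubation 45 min, then probe 60 min, both 25 °C | Technique: Fluorescence polarization with parallel and perpendicular emission, 525/598 nm | Evaluation: % inhibition of FP-Rh probe binding versus controls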
PRMT1 inh – PRMT1 methyltransferase inhibitors, primary screen, biochemical, fluorescence polarization. Protein arginine N-methyltransferase 1 (Homo sapiens), Q99873. recombinant PRMT1, activity-based probe fluorescence polarization. inhibition, % at 2.79 µM. hit rate 1.3% among 370,000;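 active = inhibition above about 21% made by adding two undisclosed values, limit read from the data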
TCR-CD3 inh – inhibitors of human TCR-CD3 interaction, primary screen, biochemical, fluorescence, TAMRA-labeled TCR probe; T-cell receptor (TCR); inhibition, % at 9.4 µM; hit rate 0.37% among 360,000; AID 651800, 2012; in the data active = inhibition above about 19%;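 note: recombinant mutant TCR 2C K166C tagged with TAMRA read by polarization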
SIAE primary – human SIAE inhibitors, primary screen, biochemical, fluorescence polarization, FP-Rh probe, 1536-well HTS | SIAE FP-Rh probe binding | inhibition, % at 9.66 µM | hit rate 0.69% among 370,000 | AID 1053197, 2014;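 active = inhibition above a cutoff: mean of compounds within the control limits plus 3 SD of those, cut at about 17% in these data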
Target sequence (Q9HAT2 whole entry, looked up): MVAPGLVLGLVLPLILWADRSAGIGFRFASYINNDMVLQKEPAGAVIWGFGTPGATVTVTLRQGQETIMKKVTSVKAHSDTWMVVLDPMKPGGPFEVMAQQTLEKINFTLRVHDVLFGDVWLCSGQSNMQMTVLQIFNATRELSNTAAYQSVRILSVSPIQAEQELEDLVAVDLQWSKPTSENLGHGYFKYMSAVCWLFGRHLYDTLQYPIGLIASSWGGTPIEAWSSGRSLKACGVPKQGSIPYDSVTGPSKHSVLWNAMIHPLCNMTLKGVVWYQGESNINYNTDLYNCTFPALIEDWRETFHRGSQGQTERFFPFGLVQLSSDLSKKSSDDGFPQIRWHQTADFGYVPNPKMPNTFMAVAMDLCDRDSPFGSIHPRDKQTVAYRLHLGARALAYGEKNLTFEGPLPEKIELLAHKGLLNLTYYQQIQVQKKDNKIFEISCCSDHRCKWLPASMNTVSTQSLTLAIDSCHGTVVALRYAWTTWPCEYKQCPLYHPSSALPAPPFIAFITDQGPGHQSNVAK
rCAG binder-1 – binders of r(CAG) RNA repeats, primary screen, biochemical, fluorescence; r(CAG) RNA repeat, TO-PRO-1 dye displacement fluorescence; inhibition, % at 3 µM; hit rate 1.3% among 370,000; AID 651821, 2012;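 active = inhibition above the plate cutoff, the mean of all test compounds on that plate plus 3 SD, cut at about 35% in these data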;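 note: higher means more dye released from RNA so lower well fluorescence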
BSA probe FL – compounds interfering with TAMRA-BSA probe, counter-screen for TCR-CD3 interaction inhibitor project, biochemical, fluorescence, TAMRA-labeled BSA; hit rate 10% among 1,200; TAMRA-labeled BSA probe fluorescence counterscreen; AID 652035, 2013; shares compounds with TCR-CD3 inh; inhibition, % at 9.4 µM; in the data active = inhibition above about 23%
TCR-CD3 inh conf – TCR-CD3 interaction inhibitors, retest, confirmation, biochemical, fluorescence, TAMRA-labeled TCR probe | TAMRA-labeled TCR probe fluorescence binding assay | AID 652036, 2013 | hit rate 48% among 1,200 | shares compounds with TCR-CD3 inh | inhibition, % at 9.4 µM; in the data active = inhibition above about 19%
rCAG binder conf – small molecules binding CAG repeat RNA – biochemical, fluorescence, confirmation | shares compounds with rCAG binder-1 | r(CAG) RNA repeat, TO-PRO-1 dye displacement fluorescence | inhibition, % at 3 µM | hit rate 70% among 4,300;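 active = inhibition above a per-plate cutoff, the mean inhibition of sample wells plus 3 SD, cut at about 35% in these data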;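 note: loss of TO-PRO-1 fluorescence as compound displaces dye from 1x1 AA loop RNA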
dCAG dye counter – displacement of TO-PRO-1 from CAG DNA duplex, counter-screen for rCAG RNA repeat binder project, biochemical, fluorescence, TO-PRO-1 dye, d(CAG) DNA oligo | shares compounds with rCAG binder-1 | d(CAG) DNA oligo TO-PRO-1 dye displacement | inhibition, % at 3 µM | hit rate 94% among 4,300 | AID 652068, 2013;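 active = inhibition above its plate's cutoff, the mean test-well inhibition plus 3 SD, cut at about 4.8% in these data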;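 note: hits displace the dye from DNA and so lower well fluorescence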
DNA CAG DR – inhibitors of DNA CAG/GTC TO-PRO-1 complex, dose response, counter-screen for rCAG RNA repeat binder project, biochemical, fluorescence, TO-PRO-1 dye; DNA CAG/GTC duplex TO-PRO-1 dye displacement fluorescence; hit rate 20% among 250; shares compounds with rCAG binder-1; IC50, µM; in the data active = IC50 below about 10 µM
dCAG TOPRO ctr – TO-PRO-1 dye complex inhibitors on d(CAG) DNA, dose response, counter-screen, biochemical, fluorescence, late stage; shares compounds with rCAG binder-1; d(CAG) DNA duplex TO-PRO-1 dye displacement; IC50, µM; hit rate 80% among 30
rCAG binder-2 – molecules binding r(CAG) RNA repeats, late stage dose response, late-stage follow-up, biochemical, fluorescence, dose response, powder samples; r(CAG) RNA TO-PRO-1 dye displacement; AID 720651, 2013; shares compounds with rCAG binder-1; IC50, µM; hit rate 100% among 30
PRMT1 confirm – PRMT1 methyltransferase inhibitors, confirmation, biochemical, fluorescence polarization, triplicate; hit rate 42% among 3,300; shares compounds with PRMT1 inh; recombinant His-PRMT1, activity-based probe fluorescence polarization; inhibition, % at 2.79 µM;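 active = mean inhibition across replicates above the hit cutoff derived for the earlier primary screen, cut at about 22% in these data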
mABHD4 conf – ABHD4 inhibitors, retest, confirmation, biochemical, fluorescence polarization, mouse. hit rate 55% among 1,800. purified mABHD4, FP-Rh probe fluorescence polarization. AID 720658, 2013. shares compounds with ABHD4 inh. inhibition, % at 8.92 µM;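 active = mean inhibition across replicates above the hit cutoff set in the primary screen, cut at about 30% in these data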
SIAE confirm – human SIAE inhibitors, retest, confirmation, biochemical, fluorescence polarization, FP-Rh probe, triplicate | shares compounds with SIAE primary | SIAE FP-Rh activity-based probe | inhibition, % at 9.66 µM | hit rate 13% among 2,300 | AID 1117263, 2014;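 active = mean inhibition of the replicates above the hit cutoff set in the primary screen, cut at about 17% in these data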;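 note: inhibitors lower polarization as more probe stays unbound to SIAE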
Numbers stand for hits; n = inactive; x = not tested or not shown. Shown are actives, neighbours in structure and some others; about 3.3% of the full set was active somewhere. Unless noted, the rule behind the calls is not given here.

SMILES | ABHD4 inh | PRMT1 inh | TCR-CD3 inh | SIAE primary | rCAG binder-1 | BSA probe FL | TCR-CD3 inh conf | rCAG binder conf | dCAG dye counter | others
O=[N+]([O-])c1ccc(N2CCCCCC2)c2nonc12 | n | 89 | 79 | n | n | 103 | 87 | x | x | PRMT1 confirm=95
O=C(N/N=C/c1c(O)n(Cc2ccco2)c(=O)[nH]c1=O)c1ccccc1O | 31 | n | 41 | n | 58 | n | 40 | 66 | 27 | mABHD4 conf=32
COc1cccc2c1C(=O)c1c(O)c3c(c(O)c1C2=O)CC(O)(C(C)=NO)CC3OC1CC(N)C(O)C(C)O1 (configuration not stated) | 59 | 145 | 143 | 55 | n | 167 | 136 | x | x | PRMT1 confirm=139;mABHD4 conf=59;SIAE confirm=44
CCOc1ccc(N2C(=O)NC(=O)/C(=C\c3ccccc3[N+](=O)[O-])C2=O)cc1 | n | n | n | n | n | x | x | x | x
NN=C1C(Cl)=C(Cl)C(Cl)=C1Cl | n | 26 | 23 | n | n | n | n | x | x | PRMT1 confirm=n
O=[N+]([O-])c1ccc(NCc2ccccc2)c2nonc12 | 53 | 168 | 66 | 37 | n | 99 | 81 | x | x | PRMT1 confirm=159;mABHD4 conf=79;SIAE confirm=29
COC(=O)C1=C(c2c(C)noc2C)C[C@@H]2CC[C@H]1N2C(=O)NCCOc1ccc(OC)cc1 | n | n | n | n | n | x | x | x | x
Cc1cc(OCC(=O)NCc2ccc(S(N)(=O)=O)cc2)c2c3c(c(=O)oc2c1)CCC3 | n | n | n | n | n | x | x | x | x
CCCCN1C(=O)/C(=C\c2ccco2)C(=O)N(CCc2ccccc2)C1=O | n | n | n | n | n | x | x | x | x
CC(C)c1ccc(-n2c(O)c(/C=N/NC(=O)c3ccccc3O)c(=O)[nH]c2=S)cc1 | n | n | n | n | 82 | x | x | 78 | 43
CCN(CC)CCCOC(=O)C(OC(C)C)(c1ccccc1)c1ccccc1 | n | n | n | n | n | x | x | x | x
COc1ccc(OC)c(N2C(=O)NC(=O)/C(=C\c3ccc([N+](=O)[O-])s3)C2=O)c1 | n | 28 | n | n | 92 | x | x | 74 | 34
O=C1NC(=O)N(Cc2ccc(F)cc2)C(=O)/C1=C\C=C\c1ccco1 | n | n | n | n | 52 | x | x | n | 7.6
CO[C@H]1CC=C2CCN3CCC4=C(CC(=O)OC4)[C@]23C1 | n | n | n | n | n | x | x | x | x
CC12C=CC(=O)CC1CCC1C2CCC2(C)C(O)C(O)CC12 (configuration not stated) | n | n | n | n | n | x | x | x | x
O=C1NC(=O)N(c2ccccc2)C(=O)/C1=C\c1ccc([N+](=O)[O-])s1 | n | n | n | n | 43 | x | x | 45 | 18
COC(=O)C1=C(c2c(C)noc2C)C[C@@H]2CC[C@H]1N2C(=O)NC1CCCCC1 | n | n | n | n | n | x | x | x | x
O=C(N/N=C/c1c(O)n(C2CCCCC2)c(=S)[nH]c1=O)c1ccccc1O | n | n | n | n | 45 | x | x | 90 | 67
CN(C)[C@@H]1C(=O)C(C(N)=O)=C(O)[C@@]2(O)C(=O)C3=C(O)c4c(O)cccc4[C@@](C)(O)C3[C@H](O)C12 (some centres not stated) | 68 | 36 | 27 | n | 55 | n | n | n | 7.5 | mABHD4 conf=n
C[n+]1c(-c2ccccc2)c2cc(N)ccc2c2ccc(N)cc21 | 75 | 66 | 116 | 49 | 41 | 160 | 130 | 49 | 63 | mABHD4 conf=111
NS(=O)(=O)c1cccc(N2CCNCC2)c1 | n | n | n | n | n | x | x | x | x
CCN(CC)c1ccc(N=Cc2c(O)n(-c3ccc(Cl)cc3)c(=O)[nH]c2=O)cc1 | n | n | n | n | n | x | x | x | x
CC/C(=N\NC(=O)c1ccccc1O)c1c(O)n(C2CCCCC2)c(=O)[nH]c1=O | n | n | n | n | 59 | x | x | 72 | 29 | DNA CAG DR=2.8;dCAG TOPRO ctr=2.4;rCAG binder-2=0.99
CCCCn1nnnc1C(c1cccs1)N1CCC2(CC1)C(=O)NCN2c1ccccc1 (configuration not stated) | n | n | n | n | n | x | x | x | x
Cc1ccc(N=Cc2c(O)n(-c3ccc(C)cc3)c(=O)[nH]c2=O)cc1 | n | n | n | n | n | x | x | x | x
CC/C(=N\NC(=O)c1ccccc1)c1c(O)n(Cc2ccccc2)c(=O)[nH]c1=O | n | n | 21 | n | n | n | n | x | x
CC1=NN(c2ccccc2)C(=O)C1/C=C1\C(=O)NC(=O)N(c2cc(C)cc(C)c2)C1=O (configuration not stated) | n | n | n | n | n | x | x | x | x
Cc1ccc(N=C(N(C)C)P(=O)(N(C)C)N(C)C)cc1 | n | n | n | n | n | x | x | x | x
CCC(=NCC1CCCO1)c1c(O)n(Cc2ccccc2)c(=O)[nH]c1=O (configuration not stated) | n | n | n | n | n | x | x | x | x
